This note sets out measurements from article PMC5299035 (Drug development research, 2016).

Assay type in all cases: cell-based
The test system of one test is human neutrophils. The test is described as follows: Ca2+ mobilization assay in human neutrophils. Particulars: Homo sapiens, Neutrophil, read-out: Ca2+ flux human neutrophils EC50. In outline:
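Neutrophils from healthy donors were purified by dextran sedimentation, Histopaque 1077 gradient and hypotonic red-cell lysis (>95% pure, >98% viable). After Fluo-4 AM loading (1.25 μg/mL final, 30 min, 37 °C, dark), cells were seeded at 2 × 10^5/well in HBSS with Ca2+/Mg2+. Fluorescence (485/538 nm) was tracked every 5 s for 240 s at room temperature. Maximum change over baseline was normalised, and EC50 came from a 5-6-point nonlinear fit.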
(In general: A change in cytosolic calcium serves as a functional read-out for many receptors and channels.)

A further test deals with T1, FPR1 (Homo sapiens, UniProt P21462).
T1 sequence (P21462 1-350): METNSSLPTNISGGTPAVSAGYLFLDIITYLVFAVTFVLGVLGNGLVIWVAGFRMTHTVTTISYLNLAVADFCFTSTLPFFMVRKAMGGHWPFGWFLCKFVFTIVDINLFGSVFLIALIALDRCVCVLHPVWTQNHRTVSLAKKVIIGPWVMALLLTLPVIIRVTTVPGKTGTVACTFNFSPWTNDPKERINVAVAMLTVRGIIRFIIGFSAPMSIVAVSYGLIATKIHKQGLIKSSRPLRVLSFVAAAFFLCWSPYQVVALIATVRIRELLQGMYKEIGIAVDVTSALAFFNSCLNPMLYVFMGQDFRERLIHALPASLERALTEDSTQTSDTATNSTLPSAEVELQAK
The test is described as follows: Ca2+ mobilization assay in FPR1-HL60 cells. Particulars: for Emax: read-out: Ca2+ flux FPR1-HL60 efficacy. In outline: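 FPR1-transfected HL60 cells were grown in RPMI 1640 with 10% heat-inactivated FCS, 10 mM HEPES and G418 (1 mg/mL). Cells were loaded with Fluo-4 AM (1.25 μg/mL final) for 30 min at 37 °C in the dark, then washed and seeded in HBSS+ at 2 × 10^5 cells/well. Fluorescence (485/538 nm) was read every 5 s for 240 s at room temperature after compound addition. Peak rise over baseline was set against 5 nM fMLF (100%). EC50 came from nonlinear regression of 5-6-point curves, mean of three independent experiments. No activity meant no response within 2 min (limits: efficacy >20%, EC50 <50 μM).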

The next test concerns the target T2, FPR2 (Homo sapiens, UniProt P25090).
T2 sequence (P25090 1-351): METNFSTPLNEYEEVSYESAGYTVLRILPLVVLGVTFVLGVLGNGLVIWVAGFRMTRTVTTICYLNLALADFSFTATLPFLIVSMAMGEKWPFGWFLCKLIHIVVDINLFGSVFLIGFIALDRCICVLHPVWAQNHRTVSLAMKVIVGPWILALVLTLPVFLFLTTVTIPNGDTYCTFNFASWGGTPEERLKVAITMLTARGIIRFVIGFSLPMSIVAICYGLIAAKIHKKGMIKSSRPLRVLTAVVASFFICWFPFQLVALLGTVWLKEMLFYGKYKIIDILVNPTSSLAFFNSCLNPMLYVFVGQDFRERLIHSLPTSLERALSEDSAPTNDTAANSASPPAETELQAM
The experiment in a line: Ca2+ mobilization assay in FPR2-HL60 cells. Particulars: for Emax: read-out: Ca2+ flux FPR2-HL60 efficacy. In outline: (§1)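 FPR2- or FPR3-transfected HL60 cells were grown in RPMI 1640 with 10% heat-inactivated FCS and G418 1 mg/mL. Cells were loaded with Fluo-4 AM (1.25 μg/mL final) for 30 min at 37 °C in the dark, washed, and seeded at 2 × 10^5 cells/well in HBSS+. Fluorescence (ex 485/em 538 nm) was read every 5 s for 240 s at room temperature. Peak rise over baseline was normalised to the reference agonist. EC50 came from 5-6-point nonlinear regression over three independent experiments.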

For the next test, the target named is T3, FPR3 (Homo sapiens, UniProt P25089).
T3 sequence (P25089 1-353): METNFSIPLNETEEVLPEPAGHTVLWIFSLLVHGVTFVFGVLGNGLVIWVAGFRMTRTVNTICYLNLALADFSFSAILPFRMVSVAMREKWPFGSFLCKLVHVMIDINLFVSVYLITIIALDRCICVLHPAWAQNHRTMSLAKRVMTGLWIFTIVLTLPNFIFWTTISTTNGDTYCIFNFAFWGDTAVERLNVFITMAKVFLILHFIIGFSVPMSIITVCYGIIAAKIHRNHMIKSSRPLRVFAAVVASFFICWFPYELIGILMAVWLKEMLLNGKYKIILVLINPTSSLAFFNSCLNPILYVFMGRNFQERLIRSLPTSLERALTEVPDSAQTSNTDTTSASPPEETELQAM
The experiment in a line: Ca2+ mobilization assay in FPR3-HL60 cells. Particulars: for Emax: read-out: Ca2+ flux FPR3-HL60 efficacy. In outline: as §1

By EC50 is commonly meant the midpoint of the concentration-response curve. Take `O=C(Cn1c(-c2ccc(Cl)cc2)csc1=O)Nc1ccc(Br)cc1` [9g, N-(4-Bromophenyl)-2-[4-(4-chlorophenyl)-2-oxothiazol-3-yl]acetamide]: the EC50 with human neutrophils was 12.2 ± 3.1 µM. Besides, the Emax at FPR1 and on FPR2 was 75% throughout.
For `CCCCc1c(C)nn(CC(=O)Nc2ccc(Br)cc2)c(=O)c1Cc1cccc(OC)c1` [4e, N-(4-Bromophenyl)-2-[4-butyl-5-(3-methoxybenzyl)-3-methyl-6-oxopyridazin-1(6H)-yl]acetamide], the EC50 in the test with human neutrophils is 2.7 ± 0.7 µM. Further, the Emax on FPR2 was 90%.
Consider `CCc1c(C)nn(CC(=O)Nc2ccc(Br)cc2)c(=O)c1Cc1cccc(OC)c1` [4c, N-(4-Bromophenyl)-2-[4-ethyl-5-(3-methoxybenzyl)-3-methyl-6-oxopyridazin-1(6H)-yl]acetamide], for which the EC50 with human neutrophils worked out at 1.2 ± 0.3 µM; at FPR3 it was 4.1 ± 1.7 µM. Further, the Emax on FPR3 is 100%; at FPR1 it was 120%; on FPR2, 100%.
On to `O=C(Cn1c(-c2ccc([N+](=O)[O-])cc2)csc1=O)Nc1ccc(Br)cc1` [9h, N-(4-Bromophenyl)-2-[4-(4-nitrophenyl)-2-oxothiazol-3-yl]acetamide], for which the EC50 in the test with human neutrophils amounted to 1.5 ± 0.4 µM. The Emax at FPR1 was 60%.
Regarding `O=C(Cn1c(-c2cccc(Cl)c2)csc1=O)Nc1ccc(Br)cc1` [9f, N-(4-Bromophenyl)-2-[4-(3-chlorophenyl)-2-oxothiazol-3-yl]acetamide], the EC50 in the test with human neutrophils was 11.1 ± 2.8 µM; at FPR3 it was 32.2 ± 3.6 µM; at FPR1 it was 6 ± 1.7 µM; at FPR2, 3 ± 0.7 µM. Also, the Emax at FPR3 is 75%; at FPR1, 75%; on FPR2, 110%.
Consider `O=C(Cn1c(-c2ccccc2)csc1=O)Nc1ccc(Br)cc1` [9c, N-(4-Bromophenyl)-2-(2-oxo-4-phenyl-thiazol-3-yl)acetamide], for which the EC50 with human neutrophils came out at 6 ± 1.5 µM; on FPR3, 19.7 ± 2.4 µM; on FPR1 it was 1.8 ± 0.6 µM; on FPR2, 2.1 ± 0.6 µM. Moreover, the Emax on FPR3 was 135%; at FPR1 it was 100%; on FPR2, 95%.
For `Cc1csc(=O)n1CC(=O)Nc1ccc(Br)cc1` [9b, N-(4-Bromophenyl)-2-(4-methyl-2-oxo-thiazol-3-yl)acetamide], the EC50 in the test with human neutrophils came out at 10.7 ± 2.3 µM; at FPR3 it was 27.8 ± 3.2 µM; on FPR1 it was 12.4 ± 2.6 µM; on FPR2 it was 4.1 ± 1.1 µM. Moreover, the Emax at FPR3 is 85%; on FPR1, 70%; at FPR2 it was 80%.
For the compound `Nc1ccc(-c2csc(=O)n2CC(=O)Nc2ccc(Br)cc2)cc1` [compound 10, 2-[4-(4-Aminophenyl)-2-oxothiazol-3-yl]-N-(4-bromophenyl)acetamide], the results for the EC50 in the test on human neutrophils, on FPR1 and at FPR2 were 36.1 ± 3.9 µM, 34.9 ± 4.2 µM and 14.7 ± 3.7 µM, respectively. In addition, the Emax at FPR1 was 80%; on FPR2 it was 65%.
Take `CC(=O)c1sc(=O)n(CC(=O)Nc2ccc(Br)cc2)c1C` [9a, 2-(5-Acetyl-4-methyl-2-oxo-thiazol-3-yl)-N-(4-bromophenyl)acetamide]: the EC50 with human neutrophils was found to be 12.2 ± 2.5 µM; at FPR1, 8.9 ± 1.9 µM; at FPR2, 5.8 ± 1.4 µM. The figures for the Emax on FPR1 and at FPR2 were 75% and 60%, respectively.
`CCCc1c(C)nn(CC(=O)Nc2ccc(Br)cc2)c(=O)c1Cc1cccc(OC)c1` [4d, N-(4-Bromophenyl)-2-[5-(3-methoxybenzyl)-3-methyl-6-oxo-4-propylpyridazin-1(6H)-yl]acetamide]: the EC50 in the test with human neutrophils stood at 3.2 ± 1.2 µM; on FPR3 it was 3.4 ± 0.76 µM. The Emax was 65% at FPR3, 115% on FPR1 and 90% at FPR2.
